# Experimental data reported in ChEMBL document CHEMBL4715736, “Identification of anticancer agents based on the thieno[2,3-b]pyridine and 1H-pyrazole molecular scaffolds” (2016).
# System: CCRF-CEM
# Test: Growth inhibition of human CCRF-CEM cells assessed as cell growth at 10 uM incubated for 48 hrs by sulforhodamine B assay relative to control
# Type: functional
# Conditions: read-out: Activity
# Procedure, shortened: (§1)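 NCI Developmental Therapeutics Program NCI60 panel. Compounds that were active in the 10 µM one-dose screen went on to dose–response testing. Growth at each concentration is expressed relative to untreated control (100%). GI50 (concentration giving 50% of maximal inhibition of proliferation) and TGI (concentration giving total growth inhibition) were derived from the curves.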
row,SMILES,growth at 10 µM
1,COc1ccc(-c2ccn(S(=O)(=O)c3ccc(OC)cc3)n2)cc1,71.3%

# System: HL-60(TB)
# Test: Growth inhibition of human HL-60(TB) cells assessed as cell growth at 10 uM incubated for 48 hrs by sulforhodamine B assay relative to control
# Type: functional
# Conditions: read-out: Activity
# Procedure, shortened: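 Screened by the NCI Developmental Therapeutics Program on its panel of 60 human tumour cell lines. Compounds were first tested at a single 10 µM dose, and compounds active there went to dose-response curves. Growth is expressed relative to untreated control (100%). GI50 (50% of maximal proliferation inhibition) and TGI (total growth inhibition) were derived from the dose-response data.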
row,SMILES,growth at 10 µM
1,COc1ccc(-c2ccn(S(=O)(=O)c3ccc(OC)cc3)n2)cc1,99.4%

# System: MOLT-4
# Test: Growth inhibition of human MOLT-4 cells assessed as cell growth at 10 uM incubated for 48 hrs by sulforhodamine B assay relative to control
# Type: functional
# Conditions: read-out: Activity
# Procedure, shortened: (§2)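 Submitted to the NCI Developmental Therapeutics Program for the NCI60 human tumour cell line panel. First screen at a single 10 µM concentration. Read-out is growth relative to untreated control cells set at 100%.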
row,SMILES,growth at 10 µM
1,COc1ccc(-c2ccn(S(=O)(=O)c3ccc(OC)cc3)n2)cc1,73.2%

# System: A549
# Test: Growth inhibition of human A549/ATCC cells assessed as cell growth at 10 uM incubated for 48 hrs by sulforhodamine B assay relative to control
# Type: functional
# Conditions: read-out: Activity
# Procedure, shortened: as §1
row,SMILES,growth at 10 µM
1,COc1ccc(-c2ccn(S(=O)(=O)c3ccc(OC)cc3)n2)cc1,88.3%

# System: HOP-62
# Test: Growth inhibition of human HOP-62 cells assessed as cell growth at 10 uM incubated for 48 hrs by sulforhodamine B assay relative to control
# Type: functional
# Conditions: read-out: Activity
# Procedure, shortened: as §2
row,SMILES,growth at 10 µM
1,COc1ccc(-c2ccn(S(=O)(=O)c3ccc(OC)cc3)n2)cc1,101%

# System: HOP-92
# Test: Growth inhibition of human HOP-92 cells assessed as cell growth at 10 uM incubated for 48 hrs by sulforhodamine B assay relative to control
# Type: functional
# Conditions: read-out: Activity
# Procedure, shortened: as §2
row,SMILES,growth at 10 µM
1,COc1ccc(-c2ccn(S(=O)(=O)c3ccc(OC)cc3)n2)cc1,38.8%

# System: NCI-H226
# Test: Growth inhibition of human NCI-H226 cells assessed as cell growth at 10 uM incubated for 48 hrs by sulforhodamine B assay relative to control
# Type: functional
# Conditions: read-out: Activity
# Procedure, shortened: as §2
row,SMILES,growth at 10 µM
1,COc1ccc(-c2ccn(S(=O)(=O)c3ccc(OC)cc3)n2)cc1,70.9%

# System: NCI-H322M
# Test: Growth inhibition of human NCI-H322M cells assessed as cell growth at 10 uM incubated for 48 hrs by sulforhodamine B assay relative to control
# Type: functional
# Conditions: read-out: Activity
# Procedure, shortened: as §2
row,SMILES,growth at 10 µM
1,COc1ccc(-c2ccn(S(=O)(=O)c3ccc(OC)cc3)n2)cc1,98.3%

# System: NCI-H460
# Test: Growth inhibition of human NCI-H460 cells assessed as cell growth at 10 uM incubated for 48 hrs by sulforhodamine B assay relative to control
# Type: functional
# Conditions: read-out: Activity
# Procedure, shortened: as §2
row,SMILES,growth at 10 µM
1,COc1ccc(-c2ccn(S(=O)(=O)c3ccc(OC)cc3)n2)cc1,75%

# System: HCT-116
# Test: Growth inhibition of human HCT-116 cells assessed as cell growth at 10 uM incubated for 48 hrs by sulforhodamine B assay relative to control
# Type: functional
# Conditions: read-out: Activity
# Procedure, shortened: as §2
row,SMILES,growth at 10 µM
1,COc1ccc(-c2ccn(S(=O)(=O)c3ccc(OC)cc3)n2)cc1,60.3%

# System: HCT-15
# Test: Growth inhibition of human HCT-15 cells assessed as cell growth at 10 uM incubated for 48 hrs by sulforhodamine B assay relative to control
# Type: functional
# Conditions: read-out: Activity
# Procedure, shortened: as §2
row,SMILES,growth at 10 µM
1,COc1ccc(-c2ccn(S(=O)(=O)c3ccc(OC)cc3)n2)cc1,83%

# System: KM12
# Test: Growth inhibition of human KM12 cells assessed as cell growth at 10 uM incubated for 48 hrs by sulforhodamine B assay relative to control
# Type: functional
# Conditions: read-out: Activity
# Procedure, shortened: as §2
row,SMILES,growth at 10 µM
1,COc1ccc(-c2ccn(S(=O)(=O)c3ccc(OC)cc3)n2)cc1,88.4%

# System: SF-295
# Test: Growth inhibition of human SF-295 cells assessed as cell growth at 10 uM incubated for 48 hrs by sulforhodamine B assay relative to control
# Type: functional
# Conditions: read-out: Activity
# Procedure, shortened: (§3)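 Run by the NCI Developmental Therapeutics Program as part of its 60-line human tumour panel. Each compound tested at a single 10 µM dose. Growth expressed as % relative to untreated control cells (100%).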
row,SMILES,growth at 10 µM
1,COc1ccc(-c2ccn(S(=O)(=O)c3ccc(OC)cc3)n2)cc1,72.7%

# System: SF-539
# Test: Growth inhibition of human SF-539 cells assessed as cell growth at 10 uM incubated for 48 hrs by sulforhodamine B assay relative to control
# Type: functional
# Conditions: read-out: Activity
# Procedure, shortened: as §3
row,SMILES,growth at 10 µM
1,COc1ccc(-c2ccn(S(=O)(=O)c3ccc(OC)cc3)n2)cc1,87.3%

# System: SNB-75
# Test: Growth inhibition of human SNB-75 cells assessed as cell growth at 10 uM incubated for 48 hrs by sulforhodamine B assay relative to control
# Type: functional
# Conditions: read-out: Activity
# Procedure, shortened: as §3
row,SMILES,growth at 10 µM
1,COc1ccc(-c2ccn(S(=O)(=O)c3ccc(OC)cc3)n2)cc1,88.9%

# System: U-251
# Test: Growth inhibition of human U-251 cells assessed as cell growth at 10 uM incubated for 48 hrs by sulforhodamine B assay relative to control
# Type: functional
# Conditions: read-out: Activity
# Procedure, shortened: as §3
row,SMILES,growth at 10 µM
1,COc1ccc(-c2ccn(S(=O)(=O)c3ccc(OC)cc3)n2)cc1,86.6%

# System: Malme-3M
# Test: Growth inhibition of human Malme-3M cells assessed as cell growth at 10 uM incubated for 48 hrs by sulforhodamine B assay relative to control
# Type: functional
# Conditions: read-out: Activity
# Procedure, shortened: as §2
row,SMILES,growth at 10 µM
1,COc1ccc(-c2ccn(S(=O)(=O)c3ccc(OC)cc3)n2)cc1,112%

# System: M14
# Test: Growth inhibition of human M14 cells assessed as cell growth at 10 uM incubated for 48 hrs by sulforhodamine B assay relative to control
# Type: functional
# Conditions: read-out: Activity
# Procedure, shortened: as §2
row,SMILES,growth at 10 µM
1,COc1ccc(-c2ccn(S(=O)(=O)c3ccc(OC)cc3)n2)cc1,74%

# System: MDA-MB-435
# Test: Growth inhibition of human MDA-MB-435 cells assessed as cell growth at 10 uM incubated for 48 hrs by sulforhodamine B assay relative to control
# Type: functional
# Conditions: read-out: Activity
# Procedure, shortened: as §2
row,SMILES,growth at 10 µM
1,COc1ccc(-c2ccn(S(=O)(=O)c3ccc(OC)cc3)n2)cc1,88.4%

# System: SK-MEL-28
# Test: Growth inhibition of human SK-MEL-28 cells assessed as cell growth at 10 uM incubated for 48 hrs by sulforhodamine B assay relative to control
# Type: functional
# Conditions: read-out: Activity
# Procedure, shortened: as §3
row,SMILES,growth at 10 µM
1,COc1ccc(-c2ccn(S(=O)(=O)c3ccc(OC)cc3)n2)cc1,99.2%

# System: SK-MEL-5
# Test: Growth inhibition of human SK-MEL-5 cells assessed as cell growth at 10 uM incubated for 48 hrs by sulforhodamine B assay relative to control
# Type: functional
# Conditions: read-out: Activity
# Procedure, shortened: as §3
row,SMILES,growth at 10 µM
1,COc1ccc(-c2ccn(S(=O)(=O)c3ccc(OC)cc3)n2)cc1,79.9%

# System: UACC-257
# Test: Growth inhibition of human UACC-257 cells assessed as cell growth at 10 uM incubated for 48 hrs by sulforhodamine B assay relative to control
# Type: functional
# Conditions: read-out: Activity
# Procedure, shortened: as §3
row,SMILES,growth at 10 µM
1,COc1ccc(-c2ccn(S(=O)(=O)c3ccc(OC)cc3)n2)cc1,86.2%

# System: UACC-62
# Test: Growth inhibition of human UACC-62 cells assessed as cell growth at 10 uM incubated for 48 hrs by sulforhodamine B assay relative to control
# Type: functional
# Conditions: read-out: Activity
# Procedure, shortened: as §3
row,SMILES,growth at 10 µM
1,COc1ccc(-c2ccn(S(=O)(=O)c3ccc(OC)cc3)n2)cc1,71.3%

# System: IGROV-1
# Test: Growth inhibition of human IGROV-1 cells assessed as cell growth at 10 uM incubated for 48 hrs by sulforhodamine B assay relative to control
# Type: functional
# Conditions: read-out: Activity
# Procedure, shortened: as §2
row,SMILES,growth at 10 µM
1,COc1ccc(-c2ccn(S(=O)(=O)c3ccc(OC)cc3)n2)cc1,91.6%

# System: OVCAR-3
# Test: Growth inhibition of human OVCAR-3 cells assessed as cell growth at 10 uM incubated for 48 hrs by sulforhodamine B assay relative to control
# Type: functional
# Conditions: read-out: Activity
# Procedure, shortened: as §3
row,SMILES,growth at 10 µM
1,COc1ccc(-c2ccn(S(=O)(=O)c3ccc(OC)cc3)n2)cc1,89.3%

# System: OVCAR-5
# Test: Growth inhibition of human OVCAR-5 cells assessed as cell growth at 10 uM incubated for 48 hrs by sulforhodamine B assay relative to control
# Type: functional
# Conditions: read-out: Activity
# Procedure, shortened: as §3
row,SMILES,growth at 10 µM
1,COc1ccc(-c2ccn(S(=O)(=O)c3ccc(OC)cc3)n2)cc1,90.2%

# System: NCI/ADR-RES
# Test: Growth inhibition of human NCI/ADR-RES cells assessed as cell growth at 10 uM incubated for 48 hrs by sulforhodamine B assay relative to control
# Type: functional
# Conditions: read-out: Activity
# Procedure, shortened: as §2
row,SMILES,growth at 10 µM
1,COc1ccc(-c2ccn(S(=O)(=O)c3ccc(OC)cc3)n2)cc1,88.4%

# System: A498
# Test: Growth inhibition of human A498 cells assessed as cell growth at 10 uM incubated for 48 hrs by sulforhodamine B assay relative to control
# Type: functional
# Conditions: read-out: Activity
# Procedure, shortened: as §1
row,SMILES,growth at 10 µM
1,COc1ccc(-c2ccn(S(=O)(=O)c3ccc(OC)cc3)n2)cc1,50.2%

# System: RXF 393
# Test: Growth inhibition of human RXF 393 cells assessed as cell growth at 10 uM incubated for 48 hrs by sulforhodamine B assay relative to control
# Type: functional
# Conditions: read-out: Activity
# Procedure, shortened: as §3
row,SMILES,growth at 10 µM
1,COc1ccc(-c2ccn(S(=O)(=O)c3ccc(OC)cc3)n2)cc1,88.7%

# System: SN12C
# Test: Growth inhibition of human SN12C cells assessed as cell growth at 10 uM incubated for 48 hrs by sulforhodamine B assay relative to control
# Type: functional
# Conditions: read-out: Activity
# Procedure, shortened: as §3
row,SMILES,growth at 10 µM
1,COc1ccc(-c2ccn(S(=O)(=O)c3ccc(OC)cc3)n2)cc1,92.4%

# System: UO-31
# Test: Growth inhibition of human UO-31 cells assessed as cell growth at 10 uM incubated for 48 hrs by sulforhodamine B assay relative to control
# Type: functional
# Conditions: read-out: Activity
# Procedure, shortened: as §3
row,SMILES,growth at 10 µM
1,COc1ccc(-c2ccn(S(=O)(=O)c3ccc(OC)cc3)n2)cc1,72%

# System: PC-3
# Test: Growth inhibition of human PC-3 cells assessed as cell growth at 10 uM incubated for 48 hrs by sulforhodamine B assay relative to control
# Type: functional
# Conditions: read-out: Activity
# Procedure, shortened: as §3
row,SMILES,growth at 10 µM
1,COc1ccc(-c2ccn(S(=O)(=O)c3ccc(OC)cc3)n2)cc1,65.8%

# System: Hs-578T
# Test: Growth inhibition of human Hs-578T cells assessed as cell growth at 10 uM incubated for 48 hrs by sulforhodamine B assay relative to control
# Type: functional
# Conditions: read-out: Activity
# Procedure, shortened: as §2
row,SMILES,growth at 10 µM
1,COc1ccc(-c2ccn(S(=O)(=O)c3ccc(OC)cc3)n2)cc1,93.6%

# System: MDA-MB-468
# Test: Growth inhibition of human MDA-MB-468 cells assessed as cell growth at 10 uM incubated for 48 hrs by sulforhodamine B assay relative to control
# Type: functional
# Conditions: read-out: Activity
# Procedure, shortened: as §2
row,SMILES,growth at 10 µM
1,COc1ccc(-c2ccn(S(=O)(=O)c3ccc(OC)cc3)n2)cc1,59.3%
